Publication PMC3288198 (ACS Chemical Biology, 2011)
Where two headings read alike, the source gives them in different places.

How the values were obtained:
Type in all cases: biochemical
HDAC1 = HDAC1 (Homo sapiens, UniProt Q13547); assay: HDAC deacetylase homogenous fluorescence assay, HDAC1
Procedure, shortened: (§1)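 Baculovirus-expressed recombinant human enzyme (HDAC3 as HDAC3/N-CoR2 complex) incubated with serially diluted test compound over a 12-point titration. Substrate: acetylated AMC-K(Ac)GL. Deacetylated product cleaved by lysine peptidase to free MCA, read at ex 355/em 460 nm. Data normalised to control plate by plate. IC50 and SD from non-linear regression; Ki via Cheng-Prusoff, Ki = IC50/(1+[S]/Km).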

HDAC3/N-CoR2 = HDAC3/N-CoR2 (Homo sapiens, UniProt O15379); assay: HDAC deacetylase homogenous fluorescence assay, HDAC3
Procedure, shortened: as §1

HDAC9 = HDAC9 (Homo sapiens, UniProt Q9UKV0); assay: HDAC deacetylase homogenous fluorescence assay, HDAC9
Procedure, shortened: (§2)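 Recombinant human enzyme (HDAC5, 8, 9 baculovirus-expressed) incubated with serially diluted test compound over a 12-point titration. Substrate: trifluoroacetylated AMC-K(TFA)GL. Peptidase development releases MCA, read at ex 355/em 460 nm. Activity normalised to plate controls. IC50 and SD by non-linear regression; Ki by Cheng-Prusoff, Ki = IC50/(1+[S]/Km).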

HDAC4 = HDAC4 (Homo sapiens, UniProt P56524); assay: HDAC deacetylase homogenous fluorescence assay, HDAC4
HDAC11 = molecular target: T1, HDAC11 (Homo sapiens, UniProt Q96DB2); assay: HDAC deacetylase homogenous fluorescence assay, HDAC11
T1 sequence (Q96DB2 1-347): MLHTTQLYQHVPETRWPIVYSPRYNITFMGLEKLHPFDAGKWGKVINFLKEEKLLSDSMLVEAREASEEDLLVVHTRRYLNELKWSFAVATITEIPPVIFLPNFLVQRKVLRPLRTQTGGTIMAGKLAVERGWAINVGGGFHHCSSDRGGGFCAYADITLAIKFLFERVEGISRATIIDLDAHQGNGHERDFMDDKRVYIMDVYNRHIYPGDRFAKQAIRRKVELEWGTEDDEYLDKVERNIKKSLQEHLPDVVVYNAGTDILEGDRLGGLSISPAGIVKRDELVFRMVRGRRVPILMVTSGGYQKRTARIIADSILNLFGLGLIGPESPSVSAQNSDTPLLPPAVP

HDAC10 = molecular target: T2, HDAC10 (Homo sapiens, UniProt Q969S8); assay: HDAC deacetylase homogenous fluorescence assay, HDAC10
T2 sequence (Q969S8 1-669): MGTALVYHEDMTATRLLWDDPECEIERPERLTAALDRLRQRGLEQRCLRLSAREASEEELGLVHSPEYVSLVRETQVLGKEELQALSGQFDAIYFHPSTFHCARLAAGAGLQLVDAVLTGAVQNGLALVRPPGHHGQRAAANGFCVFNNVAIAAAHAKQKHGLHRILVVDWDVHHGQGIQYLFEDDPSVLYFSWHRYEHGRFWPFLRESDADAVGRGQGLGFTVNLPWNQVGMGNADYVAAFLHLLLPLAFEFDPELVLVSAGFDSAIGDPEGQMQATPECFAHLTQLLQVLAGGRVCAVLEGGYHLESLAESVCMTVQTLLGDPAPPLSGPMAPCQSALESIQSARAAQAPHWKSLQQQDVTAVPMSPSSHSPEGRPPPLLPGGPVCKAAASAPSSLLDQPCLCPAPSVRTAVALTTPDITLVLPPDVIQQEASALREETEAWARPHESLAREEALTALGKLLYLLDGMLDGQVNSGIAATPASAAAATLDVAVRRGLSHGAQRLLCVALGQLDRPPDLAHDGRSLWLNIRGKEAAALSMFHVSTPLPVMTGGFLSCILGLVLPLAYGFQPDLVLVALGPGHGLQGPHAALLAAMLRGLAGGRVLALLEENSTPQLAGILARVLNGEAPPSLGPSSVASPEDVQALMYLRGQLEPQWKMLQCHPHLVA
Procedure, shortened: as §1

HDAC8 = molecular target: T3, HDAC8 (Homo sapiens, UniProt Q9BY41); assay: HDAC deacetylase homogenous fluorescence assay, HDAC8
T3 sequence (Q9BY41 1-377): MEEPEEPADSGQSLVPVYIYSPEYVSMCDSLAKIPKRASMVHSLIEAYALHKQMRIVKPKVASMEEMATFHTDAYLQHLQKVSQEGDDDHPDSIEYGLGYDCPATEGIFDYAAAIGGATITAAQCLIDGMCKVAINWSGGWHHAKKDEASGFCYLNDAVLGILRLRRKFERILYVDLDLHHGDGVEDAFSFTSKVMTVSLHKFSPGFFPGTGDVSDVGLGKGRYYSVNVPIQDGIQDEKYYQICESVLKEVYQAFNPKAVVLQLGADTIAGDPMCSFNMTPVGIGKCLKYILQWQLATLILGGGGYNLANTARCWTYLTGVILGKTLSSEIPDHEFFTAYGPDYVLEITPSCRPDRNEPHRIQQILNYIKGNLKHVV
Procedure, shortened: as §2

HDAC5 = HDAC5 (Homo sapiens, UniProt Q9UQL6); assay: HDAC deacetylase homogenous fluorescence assay, HDAC5
Procedure, shortened: as §2

HDAC2 = HDAC2 (Homo sapiens, UniProt Q92769); assay: HDAC deacetylase homogenous fluorescence assay, HDAC2; details: for Ki: read-out: HDAC2 Ki, converted from IC50 using Cheng-Prusoff equation
Procedure, shortened: as §1

[1] = read-out: HDAC1 IC50, 12 point titration, acetylated substrate
[2] = read-out: HDAC1 Ki, converted from IC50 using Cheng-Prusoff equation
[3] = read-out: HDAC3 IC50, 12 point titration, acetylated substrate
[4] = read-out: HDAC3 Ki, converted from IC50 using Cheng-Prusoff equation
[5] = read-out: HDAC9 IC50, 12 point titration, trifluoroacetylated substrate
[6] = read-out: HDAC9 Ki, converted from IC50 using Cheng-Prusoff equation
[7] = read-out: HDAC4 IC50, 12 point titration, trifluoroacetylated substrate
[8] = read-out: HDAC4 Ki, converted from IC50 using Cheng-Prusoff equation
[9] = read-out: HDAC11 IC50, 12 point titration, trifluoroacetylated substrate
[10] = read-out: HDAC10 IC50, 12 point titration, acetylated substrate
[11] = read-out: HDAC8 IC50, 12 point titration, trifluoroacetylated substrate
[12] = read-out: HDAC8 Ki, converted from IC50 using Cheng-Prusoff equation
[13] = read-out: HDAC5 IC50, 12 point titration, trifluoroacetylated substrate
[14] = read-out: HDAC5 Ki, converted from IC50 using Cheng-Prusoff equation
[15] = read-out: HDAC2 IC50, 12 point titration, acetylated substrate

HDAC5, sequence (Q9UQL6 whole entry): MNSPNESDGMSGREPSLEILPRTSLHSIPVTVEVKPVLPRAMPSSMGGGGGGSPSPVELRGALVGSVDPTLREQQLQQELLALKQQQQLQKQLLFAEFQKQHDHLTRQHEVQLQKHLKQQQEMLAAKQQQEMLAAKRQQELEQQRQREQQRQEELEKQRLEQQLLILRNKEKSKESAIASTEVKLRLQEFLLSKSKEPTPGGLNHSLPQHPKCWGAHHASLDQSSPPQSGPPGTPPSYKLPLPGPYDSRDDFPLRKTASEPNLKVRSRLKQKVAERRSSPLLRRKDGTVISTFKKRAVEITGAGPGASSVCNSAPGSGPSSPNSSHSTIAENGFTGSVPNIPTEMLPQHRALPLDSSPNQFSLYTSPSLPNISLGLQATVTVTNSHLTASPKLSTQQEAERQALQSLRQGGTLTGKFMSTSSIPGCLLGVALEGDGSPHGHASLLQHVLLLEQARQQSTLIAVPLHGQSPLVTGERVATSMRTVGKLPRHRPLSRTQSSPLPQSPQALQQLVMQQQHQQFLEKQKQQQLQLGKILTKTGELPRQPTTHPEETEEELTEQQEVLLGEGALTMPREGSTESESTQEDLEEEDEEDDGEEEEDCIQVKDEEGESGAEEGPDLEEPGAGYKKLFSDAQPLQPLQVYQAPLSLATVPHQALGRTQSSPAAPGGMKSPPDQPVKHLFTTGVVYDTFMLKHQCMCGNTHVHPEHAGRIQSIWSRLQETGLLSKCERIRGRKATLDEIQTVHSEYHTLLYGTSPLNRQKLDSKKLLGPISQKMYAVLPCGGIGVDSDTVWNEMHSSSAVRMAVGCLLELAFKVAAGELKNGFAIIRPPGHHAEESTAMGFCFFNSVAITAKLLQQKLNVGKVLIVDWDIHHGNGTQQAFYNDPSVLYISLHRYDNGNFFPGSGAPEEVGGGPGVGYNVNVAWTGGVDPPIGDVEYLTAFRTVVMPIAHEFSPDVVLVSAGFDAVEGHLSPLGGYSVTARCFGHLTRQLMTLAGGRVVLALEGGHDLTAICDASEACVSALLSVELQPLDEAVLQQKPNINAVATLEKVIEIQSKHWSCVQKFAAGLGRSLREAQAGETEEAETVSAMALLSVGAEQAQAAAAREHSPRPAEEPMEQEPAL
HDAC1, sequence (Q13547 whole entry): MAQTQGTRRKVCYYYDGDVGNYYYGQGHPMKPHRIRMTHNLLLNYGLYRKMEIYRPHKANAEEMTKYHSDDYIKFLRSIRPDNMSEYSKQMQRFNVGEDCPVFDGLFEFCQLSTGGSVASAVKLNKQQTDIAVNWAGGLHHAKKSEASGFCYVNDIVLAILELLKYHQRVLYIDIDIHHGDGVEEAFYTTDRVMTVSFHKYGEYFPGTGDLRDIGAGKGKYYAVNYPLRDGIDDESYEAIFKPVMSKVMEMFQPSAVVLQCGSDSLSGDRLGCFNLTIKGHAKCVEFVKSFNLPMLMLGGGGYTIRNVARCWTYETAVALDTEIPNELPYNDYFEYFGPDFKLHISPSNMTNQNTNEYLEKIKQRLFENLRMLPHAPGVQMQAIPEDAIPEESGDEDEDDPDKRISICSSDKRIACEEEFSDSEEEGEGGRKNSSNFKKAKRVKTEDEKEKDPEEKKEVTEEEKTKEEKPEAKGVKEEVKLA
HDAC9, sequence (Q9UKV0 whole entry): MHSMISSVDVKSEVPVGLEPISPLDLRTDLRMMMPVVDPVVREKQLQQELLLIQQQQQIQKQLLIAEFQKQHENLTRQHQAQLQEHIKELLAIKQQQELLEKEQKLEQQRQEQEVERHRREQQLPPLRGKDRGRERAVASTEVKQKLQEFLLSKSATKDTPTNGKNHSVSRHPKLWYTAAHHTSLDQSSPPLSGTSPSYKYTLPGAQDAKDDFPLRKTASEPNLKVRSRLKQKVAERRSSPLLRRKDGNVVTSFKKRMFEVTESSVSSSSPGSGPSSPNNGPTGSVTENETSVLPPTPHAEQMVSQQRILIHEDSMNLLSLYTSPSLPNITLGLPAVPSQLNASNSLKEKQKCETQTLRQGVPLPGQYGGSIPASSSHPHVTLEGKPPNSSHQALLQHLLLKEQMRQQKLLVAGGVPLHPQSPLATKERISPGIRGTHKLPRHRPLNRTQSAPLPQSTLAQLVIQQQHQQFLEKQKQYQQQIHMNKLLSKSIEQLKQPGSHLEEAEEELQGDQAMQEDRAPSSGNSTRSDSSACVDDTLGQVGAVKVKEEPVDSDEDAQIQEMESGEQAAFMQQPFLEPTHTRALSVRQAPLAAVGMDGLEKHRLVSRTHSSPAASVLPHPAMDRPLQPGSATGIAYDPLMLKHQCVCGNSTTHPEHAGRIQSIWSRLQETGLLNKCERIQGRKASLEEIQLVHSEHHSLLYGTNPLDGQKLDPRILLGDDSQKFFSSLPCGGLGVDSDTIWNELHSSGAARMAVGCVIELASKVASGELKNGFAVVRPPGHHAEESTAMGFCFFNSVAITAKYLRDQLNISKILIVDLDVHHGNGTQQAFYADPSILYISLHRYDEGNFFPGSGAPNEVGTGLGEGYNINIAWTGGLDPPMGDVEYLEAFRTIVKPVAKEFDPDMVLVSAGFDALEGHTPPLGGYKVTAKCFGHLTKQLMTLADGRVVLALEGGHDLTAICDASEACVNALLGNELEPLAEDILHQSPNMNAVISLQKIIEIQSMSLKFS
HDAC3/N-CoR2, sequence (O15379 whole entry): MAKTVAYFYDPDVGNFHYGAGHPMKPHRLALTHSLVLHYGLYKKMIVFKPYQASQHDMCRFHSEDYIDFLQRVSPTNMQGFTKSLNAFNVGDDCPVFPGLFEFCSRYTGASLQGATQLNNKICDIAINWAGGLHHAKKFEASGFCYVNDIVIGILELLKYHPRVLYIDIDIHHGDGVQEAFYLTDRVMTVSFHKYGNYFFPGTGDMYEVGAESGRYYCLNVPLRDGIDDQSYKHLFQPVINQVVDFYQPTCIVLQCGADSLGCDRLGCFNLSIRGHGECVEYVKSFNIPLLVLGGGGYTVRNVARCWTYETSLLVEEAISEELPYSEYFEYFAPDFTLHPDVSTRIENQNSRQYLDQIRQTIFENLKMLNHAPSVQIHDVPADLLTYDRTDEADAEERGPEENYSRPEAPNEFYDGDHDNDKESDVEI
HDAC3/N-CoR2, sequence (Q9Y618 395-489 partner limits assumed): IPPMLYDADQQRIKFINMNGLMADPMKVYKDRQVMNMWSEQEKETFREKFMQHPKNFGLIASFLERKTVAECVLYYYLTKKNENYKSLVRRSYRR
HDAC4, sequence (P56524 whole entry): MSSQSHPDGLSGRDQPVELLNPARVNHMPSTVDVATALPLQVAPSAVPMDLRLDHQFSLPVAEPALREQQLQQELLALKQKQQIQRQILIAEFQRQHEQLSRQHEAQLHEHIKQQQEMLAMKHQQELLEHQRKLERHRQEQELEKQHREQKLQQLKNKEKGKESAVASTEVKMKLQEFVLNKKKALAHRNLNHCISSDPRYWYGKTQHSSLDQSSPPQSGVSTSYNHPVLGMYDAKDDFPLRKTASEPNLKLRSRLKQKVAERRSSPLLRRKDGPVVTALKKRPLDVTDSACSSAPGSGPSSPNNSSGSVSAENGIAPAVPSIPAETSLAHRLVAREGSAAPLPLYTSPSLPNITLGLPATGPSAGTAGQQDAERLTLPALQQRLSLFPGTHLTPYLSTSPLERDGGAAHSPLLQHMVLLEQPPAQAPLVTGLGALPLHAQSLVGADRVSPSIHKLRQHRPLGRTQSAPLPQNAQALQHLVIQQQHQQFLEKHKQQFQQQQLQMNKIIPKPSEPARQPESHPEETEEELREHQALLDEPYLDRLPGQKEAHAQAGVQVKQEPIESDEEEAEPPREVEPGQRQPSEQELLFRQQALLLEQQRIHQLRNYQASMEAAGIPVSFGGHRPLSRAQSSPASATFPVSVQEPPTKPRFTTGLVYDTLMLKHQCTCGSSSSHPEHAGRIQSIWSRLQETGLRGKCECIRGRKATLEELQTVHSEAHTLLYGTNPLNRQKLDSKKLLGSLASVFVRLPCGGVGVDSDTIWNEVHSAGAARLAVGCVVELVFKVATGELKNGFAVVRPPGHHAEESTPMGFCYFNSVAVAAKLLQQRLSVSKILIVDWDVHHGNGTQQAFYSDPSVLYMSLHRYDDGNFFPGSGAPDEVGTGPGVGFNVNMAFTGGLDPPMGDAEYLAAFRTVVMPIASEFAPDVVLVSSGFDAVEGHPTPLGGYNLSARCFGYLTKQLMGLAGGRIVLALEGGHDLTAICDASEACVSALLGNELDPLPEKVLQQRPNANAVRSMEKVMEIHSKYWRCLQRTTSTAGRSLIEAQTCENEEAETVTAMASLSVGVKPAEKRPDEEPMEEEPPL
HDAC2, sequence (Q92769 whole entry): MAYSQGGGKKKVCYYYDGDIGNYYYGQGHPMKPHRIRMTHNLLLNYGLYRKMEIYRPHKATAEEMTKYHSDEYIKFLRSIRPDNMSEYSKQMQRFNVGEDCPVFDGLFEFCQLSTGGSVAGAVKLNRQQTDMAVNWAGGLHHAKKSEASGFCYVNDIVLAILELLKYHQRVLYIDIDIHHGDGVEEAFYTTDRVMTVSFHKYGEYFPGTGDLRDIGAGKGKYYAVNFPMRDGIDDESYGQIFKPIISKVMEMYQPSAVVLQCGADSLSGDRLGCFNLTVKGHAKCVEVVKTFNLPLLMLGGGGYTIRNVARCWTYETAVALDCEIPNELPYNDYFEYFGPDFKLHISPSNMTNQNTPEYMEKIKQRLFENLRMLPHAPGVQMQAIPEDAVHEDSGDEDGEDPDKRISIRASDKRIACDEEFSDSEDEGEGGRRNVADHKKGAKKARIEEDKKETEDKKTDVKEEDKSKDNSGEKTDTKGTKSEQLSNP

Row | SMILES | IC50 (HDAC1; [1]) | Ki (HDAC1; [2]) | IC50 (HDAC3/N-CoR2; [3]) | Ki (HDAC3/N-CoR2; [4]) | IC50 (HDAC9; [5]) | Ki (HDAC9; [6]) | IC50 (HDAC4; [7]) | Ki (HDAC4; [8]) | IC50 (HDAC11; [9]) | IC50 (HDAC10; [10]) | IC50 (HDAC8; [11]) | Ki (HDAC8; [12]) | IC50 (HDAC5; [13]) | Ki (HDAC5; [14]) | IC50 (HDAC2; [15]) | IC50 (HDAC1) | IC50 (HDAC3/N-CoR2) | IC50 (HDAC9) | IC50 (HDAC4) | Ki (HDAC4) | also measured
1 | OC[C@H]1O[C@H]([S-])[C@H](O)[C@@H](O)[C@@H]1O.[Au+] [Aurothioglucose, 1-thio-D-glucopyronaose gold salt] | 4.4 ± 1.1 µM | 0.47 µM | 11.5 ± 3.2 µM | 1.23 µM | 2.8 ± 0.1 µM | 1.19 µM | 4.1 ± 2.1 µM | 0.7 µM | > 180 µM | 4.9 ± 1.5 µM | 1.4 ± 0.3 µM | 1.11 µM | 0.72 ± 0.5 µM | 0.39 µM | > 180 µM |  |  |  |  |  | Ki (HDAC10; read-out: HDAC10 Ki, converted from IC50 using Cheng-Prusoff equation): 2.16 µM
2 | O=c1c2ccccc2[se]n1-c1ccccc1 [Ebselen, 2-phenyl-1,2-benzisoselenazol-3(2H)-one] |  |  |  |  |  |  |  |  |  |  |  |  |  |  |  | 1.5 ± 0.4 µM | 2.1 ± 1.5 µM | 0.97 ± 0.5 µM | 1.2 ± 0.2 µM | 0.2 µM | Ki (HDAC1): 0.15 µM; Ki (HDAC3/N-CoR2): 0.23 µM; IC50 (HDAC11): 22.5 ± 2.4 µM; Ki (HDAC11): 4.41 µM; IC50 (HDAC10): 0.95 ± 0.4 µM; Ki (HDAC10): 0.42 µM; IC50 (HDAC8): 0.35 ± 0.2 µM; IC50 (HDAC5): 0.78 ± 0.1 µM; Ki (HDAC5): 0.42 µM; IC50 (HDAC2): 1.4 ± 0.3 µM; Ki (HDAC2): 0.08 µM
3 | NC(N)=Nc1ccc2[nH]c3c(c2c1)C[C@@]1(O)[C@H]2Cc4ccc(O)c5c4[C@@]1(CCN2CC1CC1)[C@H]3O5 [GNTI, guanidinyl-naltrindole di-trifluoroacetate] | 30.2 ± 7.3 µM | 3.24 µM | 22.7 ± 3.1 µM | 2.43 µM | 12.3 ± 1.7 µM | 5.23 µM | 13.4 ± 1.6 µM | 2.29 µM | > 180 µM | > 180 µM | 2 ± 0.4 µM | 1.58 µM | 0.7 ± 0.1 µM | 0.38 µM | 26.2 ± 7.6 µM |  |  |  |  |  | Ki (HDAC2): 1.48 µM
4 | O=C1C(SCCO)=C(SCCO)C(=O)c2ccccc21 [NSC-95397, 2,3-bis[(2-Hydroxyethyl)thio]-1,4-naphthoquinone] |  |  |  |  |  |  |  |  |  |  |  |  |  |  |  | > 180 µM | > 100 µM | 4.8 ± 1.4 µM | 7.2 ± 2.8 µM | 1.23 µM | Ki (HDAC9): 2.04 µM; IC50 (HDAC11): 37.8 ± 1.4 µM; Ki (HDAC11): 7.41 µM; IC50 (HDAC10): 14.5 ± 1.5 µM; Ki (HDAC10): 6.4 µM; IC50 (HDAC8): 1.3 ± 0.1 µM; Ki (HDAC8): 1.03 µM; IC50 (HDAC5): 3.1 ± 0.2 µM; Ki (HDAC5): 1.68 µM; IC50 (HDAC2): > 100 µM
5 | COc1ccc2c(c1)CC[C@@H]1[C@@H]2CC[C@]2(C)[C@@H](NCCCCCCN3C(=O)C=CC3=O)CC[C@@H]12 [U-73122, 1-[6-[[(17beta)-3-methoxyestra-1,3,5([10])-trien-17-yl]amion]hexyl]-1H-pyrrole-2,5-dione] | 38.4 ± 15.5 µM | 4.11 µM | 6.2 ± 4 µM | 0.66 µM | 29.8 ± 5.6 µM | 12.7 µM | 31.2 ± 0.2 µM | 5.33 µM | > 180 µM | > 100 µM | 10.9 ± 3.1 µM | 8.63 µM | 10.5 ± 7.4 µM | 5.68 µM | > 100 µM |  |  |  |  |  | 
